Results as given in ChEMBL document CHEMBL5104186, “Structure-Activity Relationship and Neuroprotective Activity of 1,5-Dihydro-2H-naphtho[1,2-b][1,4]diazepine-2,4(3H)-diones as P2X4 Receptor Antagonists” (J Med Chem, 2022).
Active and inactive are the calls of the source. The calls are words filed in the database; no cut-off is given here.

Key:
[1] = biological target: P2X2/P2X3 heterotrimeric receptor (Homo sapiens) (UniProt Q9UBL9+P56373); test: Antagonist activity at human P2X2/3R transfected in CHO-K1 cells at 30 uM preincubated for 30 mins followed by alpha,beta-meATP addition by fluorescence based assay relative to control; format: cell-based; set-up: scale not given: the % may be the effect or the level left
[2] = biological target: T1, P2X purinoceptor 3 (Homo sapiens) (UniProt P56373); test: Antagonist activity at human P2X3R transfected in CHO-K1 cells at 30 uM preincubated for 30 mins followed by alpha,beta-meATP addition by fluorescence based assay relative to control; format: cell-based; set-up: scale not given: the % may be the effect or the level left
T1 sequence (whole entry): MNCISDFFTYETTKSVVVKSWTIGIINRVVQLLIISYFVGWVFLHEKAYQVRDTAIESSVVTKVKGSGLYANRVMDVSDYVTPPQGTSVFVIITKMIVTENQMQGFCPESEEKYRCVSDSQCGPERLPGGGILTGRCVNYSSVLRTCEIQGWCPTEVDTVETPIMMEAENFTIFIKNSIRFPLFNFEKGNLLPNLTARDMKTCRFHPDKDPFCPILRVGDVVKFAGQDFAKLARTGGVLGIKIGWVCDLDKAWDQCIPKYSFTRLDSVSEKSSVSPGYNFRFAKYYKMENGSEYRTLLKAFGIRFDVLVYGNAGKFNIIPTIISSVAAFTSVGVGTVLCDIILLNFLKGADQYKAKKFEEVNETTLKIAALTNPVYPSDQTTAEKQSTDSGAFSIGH

[3] = biological target: T2, P2X purinoceptor 1 (Homo sapiens) (UniProt P51575); test: Antagonist activity at human P2X1R transfected in CHO-K1 cells at 30 uM preincubated for 30 mins followed by alpha,beta-meATP addition by […] based assay relative to control; format: cell-based; set-up: scale not given: the % may be the effect or the level left
T2 sequence (whole entry): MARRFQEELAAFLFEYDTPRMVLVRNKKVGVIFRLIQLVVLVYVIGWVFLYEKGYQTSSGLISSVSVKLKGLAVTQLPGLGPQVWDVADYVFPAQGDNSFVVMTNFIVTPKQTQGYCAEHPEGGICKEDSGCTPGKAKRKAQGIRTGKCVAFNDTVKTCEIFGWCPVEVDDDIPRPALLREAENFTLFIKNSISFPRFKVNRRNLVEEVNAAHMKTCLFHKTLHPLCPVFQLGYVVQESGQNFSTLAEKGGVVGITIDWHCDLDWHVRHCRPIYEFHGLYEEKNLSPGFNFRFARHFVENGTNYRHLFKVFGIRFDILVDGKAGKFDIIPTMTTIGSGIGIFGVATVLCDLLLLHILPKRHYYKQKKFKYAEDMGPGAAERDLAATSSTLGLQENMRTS

[4] = biological target: T3, P2X purinoceptor 4 (Homo sapiens) (UniProt Q99571); test: Antagonist activity at human P2X4R transfected in HEK293 cells at 30 uM preincubated for 30 mins followed by CTP addition by fluorescence based assay relative to control; format: cell-based; set-up: scale not given: the % may be the effect or the level left
T3 sequence (whole entry): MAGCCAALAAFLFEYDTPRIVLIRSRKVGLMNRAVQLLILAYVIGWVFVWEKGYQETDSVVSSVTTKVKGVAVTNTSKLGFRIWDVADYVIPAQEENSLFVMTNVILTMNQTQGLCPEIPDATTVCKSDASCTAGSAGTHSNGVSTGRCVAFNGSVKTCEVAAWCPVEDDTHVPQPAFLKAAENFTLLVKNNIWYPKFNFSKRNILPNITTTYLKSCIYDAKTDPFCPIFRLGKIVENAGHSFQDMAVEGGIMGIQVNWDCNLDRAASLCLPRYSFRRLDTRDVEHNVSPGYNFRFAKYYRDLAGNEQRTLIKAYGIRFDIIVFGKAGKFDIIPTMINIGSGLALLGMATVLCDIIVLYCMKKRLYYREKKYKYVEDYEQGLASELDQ

Mus musculus [5] = test: Neuroprotective activity in Wild type C57B/6 mouse model of middle cerebral artery occlusion assessed as reduction in hemispheric infract size at 5 mg/kg/day administered for 3 days; format: functional, organism-based; settings: time 3.0 day
How it was run: (§1)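 C57B/6 mice (8–12-week-old males; 12–13-month-old mice in one study) underwent MCAO (filament, laser Doppler confirmation, 37 °C). At reperfusion a subcutaneous Alzet pump was implanted, giving 0.5–3.0 or 5.0 mg/kg/day for 3 days; vehicle was PBS. At day 3, TTC-stained coronal sections were scored blind, with edema-corrected (Swanson) infarct volume as % of contralateral. Mean ± S.D.; n = 5–6.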

Mus musculus [6] = test: Neuroprotective activity in Wild type C57B/6 mouse model of middle cerebral artery occlusion assessed as reduction in infract damage at […] administered for 3 days by TTC staining based assay; format: functional, organism-based; settings: time 3.0 day
Mus musculus [7] = test: Improvement in learning and memory in C57B/6 mouse model of middle cerebral artery occlusion at 3 mg/kg measured after 4 weeks post stroke by NORT; format: functional, organism-based
How it was run: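 Middle-aged C57B/6 mice (both sexes) underwent MCAO and received a 3-day subcutaneous minipump infusion from reperfusion (vehicle PBS). NORT was run 4 weeks post-stroke: 1 h acclimatisation, 10 min habituation, 10 min trial with two identical objects, then a test 24 h later with one novel object. Discrimination index = (TN − TF)/(TN + TF). One-way ANOVA with Tukey; n = 5–11/group.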

Mus musculus [8] = test: Neuroprotective activity in Wild type C57B/6 mouse model of middle cerebral artery occlusion assessed as reduction in tissue atrophy at […] administered for 3 days measured after 35 days by CV staining based assay; format: functional, organism-based; settings: time 3.0 day
[9] = biological target: T4, 5-hydroxytryptamine receptor 2C (Homo sapiens, UniProt P28335); test: Binding affinity to human 5HT2C serotonin receptor
T4 sequence (P28335 whole entry): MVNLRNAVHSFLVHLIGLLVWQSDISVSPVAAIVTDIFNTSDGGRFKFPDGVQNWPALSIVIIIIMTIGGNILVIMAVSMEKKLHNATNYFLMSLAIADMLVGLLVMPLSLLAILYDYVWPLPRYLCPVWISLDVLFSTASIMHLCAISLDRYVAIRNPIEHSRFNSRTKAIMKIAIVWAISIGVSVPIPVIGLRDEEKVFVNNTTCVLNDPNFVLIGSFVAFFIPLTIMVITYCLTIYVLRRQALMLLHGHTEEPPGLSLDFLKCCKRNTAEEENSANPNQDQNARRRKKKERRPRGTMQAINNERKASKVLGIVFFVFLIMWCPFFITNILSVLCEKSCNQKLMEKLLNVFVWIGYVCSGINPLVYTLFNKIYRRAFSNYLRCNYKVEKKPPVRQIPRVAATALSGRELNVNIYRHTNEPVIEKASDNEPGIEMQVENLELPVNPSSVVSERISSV
How it was run: (§2)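 Off-target radioligand binding was run by the NIMH Psychoactive Drug Screening Program across 45 receptors, channels and transporters. Ki in nM, given as mean ± SEM.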

Mus musculus [10] = test: Neuroprotective activity in Wild type C57B/6 mouse model of middle cerebral artery occlusion assessed as reduction in cortical infract volume at […] administered for 3 days; format: functional, organism-based; settings: time 3.0 day
MDM [11] = test: Inhibition of ATP-induced calcium influx in human monocytes derived macrophages assessed as decrease in calcium altitude at 0.6 uM preincubated for 15 mins followed by ATP addition and measured upto 4 mins by laser scanning confocal microscopic analysis; format: functional, cell-based; settings: time <= 19.0 min
How it was run: (§3)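 Monocytes matured into macrophages with GM-CSF (5 ng/mL) for 5–7 days, then seeded 10^4 cells/dish for ≥24 h. Calbryte 590 AM loaded for 60 min in HBSS/HEPES. Cells pretreated 15 min with 0–3 μM compound, then 50 μM ATP added; confocal images taken every 6 s for up to 4 min. Read-out is peak cytosolic Ca2+ amplitude (F/F0). Mean ± SEM; ANOVA with Tukey.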

[12] = Effect on locomotor activity in C57B/6 mouse model of middle cerebral artery occlusion at 1.5 to 3 mg/kg/day measured over 4 weeks after stroke by open field test; format: toxicity, organism-based; settings: in vivo, 672 h, dose 1.5-3 mg/kg/day
How it was run: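 C57B/6 mice underwent MCAO and received a subcutaneous Alzet minipump (vehicle 1× PBS) at reperfusion, delivering compound for 3 days. Open-field test: 10 min exploration of a 16″ acrylic box at several time points; total beam breaks recorded. Mean ± S.D.; n = 8–15/group, both sexes.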

Mus musculus [13] = test: Neuroprotective activity in Wild type C57B/6 mouse model of middle cerebral artery occlusion assessed as reduction in hemispheric infract size at 0.5 to 3 mg/kg/day administered for 3 days; format: functional, organism-based; settings: dose 0.5-3 mg/kg/day, time 3.0 day; how it was run: as §1
D(3) dopamine receptor = D(3) dopamine receptor (Homo sapiens, UniProt P35462); test: Binding affinity to human D3 dopamine receptor; how it was run: as §2
Sequence of D(3) dopamine receptor (P35462 whole entry): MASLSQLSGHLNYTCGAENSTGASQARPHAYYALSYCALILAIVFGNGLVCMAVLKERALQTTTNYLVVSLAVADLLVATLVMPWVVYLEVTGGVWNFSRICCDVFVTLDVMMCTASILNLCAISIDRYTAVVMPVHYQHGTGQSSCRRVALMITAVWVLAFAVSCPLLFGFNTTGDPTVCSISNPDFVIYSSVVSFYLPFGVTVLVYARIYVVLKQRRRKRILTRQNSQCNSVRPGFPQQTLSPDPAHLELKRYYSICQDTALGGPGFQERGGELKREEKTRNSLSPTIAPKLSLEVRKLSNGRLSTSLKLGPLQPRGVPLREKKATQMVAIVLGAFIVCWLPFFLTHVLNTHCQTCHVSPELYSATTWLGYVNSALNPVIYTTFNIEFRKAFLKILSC

MDM [14] = test: Inhibition of ATP-induced calcium influx in human monocytes derived macrophages preincubated for 15 mins followed by ATP addition and measured upto 4 mins by laser scanning confocal microscopic analysis; format: functional, cell-based; settings: dose 0.6-3 µM, time <= 19.0 min, DDE = dose-dependent effect; how it was run: as §3
P2X purinoceptor 4 [15] = biological target: T5, P2X purinoceptor 4 (Homo sapiens, UniProt Q99571); test: Antagonist activity at human P2X4R transfected in HEK293 cells preincubated for 30 mins followed by CTP addition by fluorescence based assay; format: cell-based
T5 sequence (Q99571 whole entry): T3 sequence (whole entry)

P2X purinoceptor 4 [16] = biological target: T6, P2X purinoceptor 4 (Rattus norvegicus, UniProt P51577); test: Antagonist activity at rat P2X4R expressed in HEK293 cells preincubated for 2 mins followed by ATP addition and measured after 4 mins; format: cell-based
T6 sequence (P51577 whole entry): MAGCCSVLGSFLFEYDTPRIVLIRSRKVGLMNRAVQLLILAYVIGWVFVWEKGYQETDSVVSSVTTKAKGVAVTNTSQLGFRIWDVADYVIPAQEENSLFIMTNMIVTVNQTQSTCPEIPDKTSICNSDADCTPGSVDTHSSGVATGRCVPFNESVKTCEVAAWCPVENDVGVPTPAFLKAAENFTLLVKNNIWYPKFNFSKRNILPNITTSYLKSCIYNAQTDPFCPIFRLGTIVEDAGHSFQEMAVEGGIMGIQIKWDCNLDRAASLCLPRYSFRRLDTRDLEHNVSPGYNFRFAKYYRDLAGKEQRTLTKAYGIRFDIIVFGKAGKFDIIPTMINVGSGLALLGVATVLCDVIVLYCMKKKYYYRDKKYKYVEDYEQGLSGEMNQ

SMILES | Activity [1] | Activity [2] | Activity [3] | Activity [4] | other results
O=C1CC(=O)N(c2cc(-c3noc(=S)[nH]3)ccn2)c2ccc3ccccc3c2N1 | -6% | 18% | 18% | – | –
O=C1CC(=O)N(c2cccc(-c3noc(=S)[nH]3)c2)c2cc(C#Cc3ccccc3)c3ccccc3c2N1 | 5% | 7% | 14% | -4% | –
CCc1cc2c(c3ccccc13)NC(=O)CC(=O)N2c1cccc(-c2noc(=S)[nH]2)c1 | 10% | 6% | 6% | – | –
CC(=O)NCc1ccc2ccc3c(c2c1)NC(=O)CC(=O)N3c1cccc(-c2noc(=S)[nH]2)c1 | -5% | 9% | 26% | 16% | –
CCCCC#Cc1cc2c(c3ccccc13)NC(=O)CC(=O)N2c1cccc(-c2noc(=S)[nH]2)c1 | 1% | 18% | 16% | 15% | –
Cc1cc(-c2noc(=S)[nH]2)cc(N2C(=O)CC(=O)Nc3c2ccc2ccccc32)c1 | 5% | 12% | 16% | – | –
[N-]=[N+]=NCc1ccc2ccc3c(c2c1)NC(=O)CC(=O)N3c1cccc(-c2noc(=S)[nH]2)c1 | 4% | 13% | 8% | 6% | –
Cc1ccc2c3c(ccc2c1)N(c1cccc(-c2noc(=S)[nH]2)c1)C(=O)CC(=O)N3 | – | – | – | – | Activity (Mus musculus [5]): Active
CCN(CC)CC.O=C1CC(=O)N(c2ccnc(-c3noc(=S)[nH]3)c2)c2ccc3ccccc3c2N1 | – | – | – | – | Activity (Mus musculus [6]): Active; Activity (Mus musculus [7]): Active; Activity (Mus musculus [8]): Active; Ki [9]: 0.006 µM; Activity (Mus musculus [10]): Active; inhibition (MDM [11]): Active; Activity [12]: Non-Toxic; Activity (Mus musculus [13]): Active; Ki (D(3) dopamine receptor): 0.00077 µM; inhibition (MDM [14]): Dde
O=C1CC(=O)N(c2cccc(-c3noc(=S)[nH]3)c2)c2cc(-c3ccccc3)c3ccccc3c2N1 | 10% | 11% | 14% | – | IC50 (P2X purinoceptor 4 [15]): 20.7 µM
O=C1CC(=O)N(c2cncc(-c3noc(=S)[nH]3)c2)c2ccc3ccccc3c2N1 | 25% | 6% | 15% | – | –
[N-]=[N+]=NCc1ccc2c(Br)cc3c(c2c1)NC(=O)CC(=O)N3c1cccc(-c2noc(=S)[nH]2)c1 | -4% | 15% | -13% | 8% | –
O=C1CC(=O)N(c2cccc(-c3noc(=S)[nH]3)n2)c2ccc3ccccc3c2N1 | 15% | 17% | 31% | – | –
NCc1ccc2ccc3c(c2c1)NC(=O)CC(=O)N3c1cccc(-c2noc(=S)[nH]2)c1 | 0% | 9% | 8% | 9% | –
O=C1CN=C(c2cccc(Br)c2)c2oc3ccccc3c2N1 | – | – | – | – | IC50 (P2X purinoceptor 4 [16]): 0.75 µM
Cc1ccc2c(Br)cc3c(c2c1)NC(=O)CC(=O)N3c1cccc(-c2noc(=S)[nH]2)c1 | -5% | 17% | -2% | – | IC50 (P2X purinoceptor 4 [15]): 11.8 µM
[N-]=[N+]=NCc1ccc2c3c(ccc2c1)N(c1cccc(-c2noc(=S)[nH]2)c1)C(=O)CC(=O)N3 | 2% | 0% | -5% | – | IC50 (P2X purinoceptor 4 [15]): 21.3 µM
O=C1CC(=O)N(c2cccc(-c3noc(=S)[nH]3)c2)c2cc(C#Cc3cccnc3)c3ccccc3c2N1 | 13% | 9% | 9% | 34% | –
